Results taken from ChEMBL document CHEMBL3585321, “Synthesis and antimicrobial activity of chloramphenicol-polyamine conjugates” (Bioorg Med Chem, 2015).
Active and inactive are the calls of the source. The calls are words filed in the database; no cut-off is given here.

How the values were obtained:
[1] = Inhibition of Escherichia coli K-12 70S ribosome poly(U)-programmed ribosome (complex C) bearing tRNAPhe at E-site and Ac[3H]Phe-tRNA at P-site assessed as reduction in peptide bond formation using puromycin(S) substrate
[2] = tested on: Staphylococcus aureus; assay: Antibacterial activity against methicillin-resistant Staphylococcus aureus GRE2372 assessed as inhibition of bacterial growth; type: functional, organism-based
[3] = tested on: Staphylococcus aureus; assay: Antibacterial activity against methicillin-resistant Staphylococcus aureus GRE2691 assessed as inhibition of bacterial growth; type: functional, organism-based
[4] = tested on: Staphylococcus aureus; assay: Antibacterial activity against methicillin-resistant Staphylococcus aureus GRE2272 assessed as inhibition of bacterial growth; type: functional, organism-based
[5] = tested on: Escherichia coli; assay: Antibacterial activity against wild type Escherichia coli K-12 assessed as inhibition of bacterial growth; type: functional, organism-based
[6] = tested on: Escherichia coli; assay: Antibacterial activity against Escherichia coli Rosetta(DE3) containing rare tRNA genes and chloramphenicol resistant gene in pLysS plasmid assessed as inhibition of bacterial growth; type: functional, organism-based
Summary of the method: (§1)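 IC50 from bacterial cultures grown in LB medium without drug or with drug across a range of concentrations, reported in μM. Three independent experiments, each with two replicates, given as mean±SD.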

[7] = tested on: Escherichia coli; assay: Antibacterial activity against Escherichia coli BL21(DE3) expressing delta-tolC gene assessed as inhibition of bacterial growth; type: functional, organism-based; summary of the method: as §1
[8] = tested on: Staphylococcus aureus; assay: Antibacterial activity against wild type Staphylococcus aureus assessed as inhibition of bacterial growth; type: functional, organism-based
[9] = tested on: Escherichia coli; assay: Antibacterial activity against Escherichia coli lacking chromosomal rrn alleles and containing pKK35 plasmids possessing 23S rRNA A2503C mutant assessed as inhibition of bacterial growth; type: functional, organism-based
[10] = tested on: Escherichia coli; assay: Antibacterial activity against Escherichia coli lacking chromosomal rrn alleles and containing pKK35 plasmids possessing 23S rRNA A2058G mutant assessed as inhibition of bacterial growth; type: functional, organism-based

Molecule | Ki [1] | growth inhibition (GI) [2] | growth inhibition (GI) [3] | growth inhibition (GI) [4] | IC50 [5] | IC50 [2] | IC50 [3] | IC50 [6] | IC50 [4] | IC50 [7] | further results
NCCCCN(CCCN)C(=O)CCC(=O)N[C@H](CO)[C@H](O)c1ccc([N+](=O)[O-])cc1 | 1.2 µM | – | – | – | – | – | – | – | – | – | –
CC(=O)O[C@H]1C[C@@]2(C)[C@@H](C[C@@H](O)[C@H]3[C@@]4(C)CC[C@@H](O)[C@@H](C)[C@@H]4CC[C@@]32C)/C1=C(\CCC=C(C)C)C(=O)O | – | inactive | inactive | inactive | – | – | – | – | – | – | –
NCCCCNC(=O)CCC(=O)N[C@H](CO)[C@H](O)c1ccc([N+](=O)[O-])cc1 | – | – | – | – | > 200 µM | > 200 µM | > 200 µM | > 200 µM | > 200 µM | > 200 µM | –
GENTAMICIN | – | Active | inactive | inactive | – | – | – | – | – | – | –
O=C(CCNC(=O)c1nc[nH]n1)N[C@H](CO)[C@H](O)c1ccc([N+](=O)[O-])cc1 | 4 µM | – | – | – | > 200 µM | > 100 µM | > 100 µM | > 200 µM | > 100 µM | > 200 µM | IC50 [8]: 66 µM
CCC[C@@H]1C[C@@H](C(=O)N[C@@H]([C@H]2O[C@H](SC)[C@H](O)[C@@H](O)[C@H]2O)[C@H](C)Cl)N(C)C1 | – | inactive | Active | inactive | – | – | – | – | – | – | –
Cc1onc(-c2ccccc2)c1C(=O)N[C@@H]1C(=O)N2[C@@H]1SC(C)(C)[C@@H]2C(=O)O | – | inactive | inactive | inactive | – | – | – | – | – | – | –
NCCCNCCCCNCCCNC(=O)CCC(=O)N[C@H](CO)[C@H](O)c1ccc([N+](=O)[O-])cc1 [listing 1 of 2 here] | – | – | – | – | > 100 µM | > 200 µM | > 200 µM | > 200 µM | > 200 µM | > 100 µM | IC50 [8]: 45.3 µM; IC50 [9]: > 100 µM; IC50 [10]: > 100 µM
NCCCNCCCCNCCCNC(=O)CCC(=O)N[C@H](CO)[C@H](O)c1ccc([N+](=O)[O-])cc1 [listing 2 of 2 here] | 0.75 µM | – | – | – | – | – | – | – | – | – | –
NCCCCNC(=O)c1ccccc1C(=O)N[C@H](CO)[C@H](O)c1ccc([N+](=O)[O-])cc1 [listing 1 of 2 here] | 8.45 µM | – | – | – | – | – | – | – | – | – | –
O=C(N[C@H](CO)[C@H](O)c1ccc([N+](=O)[O-])cc1)c1nc[nH]n1 | 1 µM | – | – | – | > 300 µM | > 100 µM | > 100 µM | > 300 µM | > 100 µM | > 300 µM | IC50 [8]: > 100 µM
CCCCCCCCCC(=O)N[C@@H](Cc1c[nH]c2ccccc12)C(=O)N[C@H](CC(N)=O)C(=O)N[C@@H](CC(=O)O)C(=O)N[C@@H]1C(=O)NCC(=O)N[C@@H](CCCN)C(=O)N[C@@H](CC(=O)O)C(=O)N[C@H](C)C(=O)N[C@@H](CC(=O)O)C(=O)NCC(=O)N[C@H](CO)C(=O)N[C@@H]([C@H](C)CC(=O)O)C(=O)N[C@@H](CC(=O)c2ccccc2N)C(=O)O[C@@H]1C | – | Active | Active | Active | – | – | – | – | – | – | –
COc1cccc(OC)c1C(=O)N[C@@H]1C(=O)N2[C@@H]1SC(C)(C)[C@@H]2C(=O)O | – | inactive | inactive | inactive | – | – | – | – | – | – | –
NCCCCNC(=O)c1ccccc1C(=O)N[C@H](CO)[C@H](O)c1ccc([N+](=O)[O-])cc1 [listing 2 of 2 here] | – | – | – | – | > 200 µM | > 200 µM | > 200 µM | > 200 µM | > 200 µM | > 200 µM | –
